# pIC50: −log10 of the molar value. The source made the active and inactive calls. The calls are words filed in the database; no cut-off is given here.
# Legend:
# Cryptococcus neoformans [1] = assay: Downregulation of HOS3 mRNA expression in Cryptococcus neoformans H99 at 2 ug/ml measured after 24 hrs by qRT-PCR analysis; format: functional; conditions: dose 2.0 µg/ml
# Procedure, shortened: (§1)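 Exponentially growing C. neoformans H99 inoculated into 50 mL YPD with compound and incubated 35 °C for 24 h. Cells ground in liquid nitrogen before total RNA isolation, then reverse transcription and real-time RT-qPCR. Means ± SD of three independent assays.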
# Cryptococcus neoformans [2] = assay: Downregulation of RPD3 mRNA expression in Cryptococcus neoformans H99 at 2 ug/ml measured after 24 hrs by qRT-PCR analysis; format: functional; conditions: dose 2.0 µg/ml; procedure, shortened: as §1
# Candida tropicalis [3] = assay: Inhibition of CYP51 in Candida tropicalis 5008 assessed as ergosterol level at 4 ug/ml by GC-MS analysis (reference value: 84.91%); parameters: scale not given: the % may be the effect or the level left; conditions: dose 4.0 µg/ml
# Candida albicans [4] = assay: microbe, parasite or virus in culture; format: functional; conditions: 0304103
# Cryptococcus neoformans [5] = assay: Downregulation of CAP64 gene expression in Cryptococcus neoformans H99 at 2 ug/ml measured after 24 hrs by qRT-PCR analysis; format: functional; conditions: dose 2.0 µg/ml; procedure, shortened: as §1
# Candida albicans [6] = assay: Antifungal activity against fluconazole-sensitive Candida albicans 10061 assessed as inhibition of fungal growth; format: functional
# HUVEC = assay: Cytotoxicity against human HUVEC assessed as reduction in cell viability; format: cell-based
# Candida albicans [7] = assay: Antifungal activity against fluconazole-sensitive Candida albicans SC5314 assessed as inhibition of fungal growth; format: functional
# Candida tropicalis [8] = assay: microbe, parasite or virus in culture; format: functional; conditions: 3890, time 48 hrs
# Cryptococcus neoformans [9] = assay: Downregulation of HDA1 mRNA expression in Cryptococcus neoformans H99 at 2 ug/ml measured after 24 hrs by qRT-PCR analysis; format: functional; conditions: dose 2.0 µg/ml; procedure, shortened: as §1
# [10] = Inhibition of HDAC in Cryptococcus neoformans H99 using Boc-Lys(Ac)-AMC as substrate preincubated with protoplast for 12 hrs followed by incubation with substrate for 6 hrs by fluorimetric assay
# Cryptococcus neoformans [11] = assay: Inhibition of CYP51 in Cryptococcus neoformans H99 assessed as eburicol level at 4 ug/ml by GC-MS analysis (reference value: 39.82%); parameters: scale not given: the % may be the effect or the level left; conditions: dose 4.0 µg/ml
# Candida tropicalis [12] = assay: Antifungal activity against Candida tropicalis 5008 assessed as inhibition of fungal filamentation by measuring reduction in hyphae formation at 1 ug/ml incubated for 7 hrs by cell inverted imaging microscopic analysis; format: functional, organism-based; conditions: dose 1.0 µg/ml
# Procedure, shortened: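 C. tropicalis 5008 from exponential YEPD culture diluted in spider medium to 1 × 10⁵ CFU/mL. Compound added at several concentrations, with fluconazole as positive drug. Incubated 37 °C for 7 h, then morphology compared with the no-drug group by live-cell inverted microscopy.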
# Candida tropicalis [13] = assay: Inhibition of CYP51 in Candida tropicalis 5008 assessed as obtusifoliol level at 4 ug/ml by GC-MS analysis; parameters: scale not given: the % may be the effect or the level left; conditions: dose 4.0 µg/ml
# Cryptococcus neoformans [14] = assay: Downregulation of CAP10 gene expression in Cryptococcus neoformans H99 at 2 ug/ml measured after 24 hrs by qRT-PCR analysis; format: functional; conditions: dose 2.0 µg/ml
# Procedure, shortened: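 Exponential-phase C. neoformans H99 inoculated into 50 mL YPD with compound. Incubated 35 °C for 24 h, then cultures ground in liquid nitrogen for RNA isolation. Transcript levels of capsule-associated genes quantified by RT-qPCR. Three independent experiments, mean ± SD, t-test.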
# Cryptococcus neoformans [15] = assay: Antifungal activity against fluconazole-sensitive Cryptococcus neoformans H99 assessed as inhibition of cell proliferation at 2 to 8 ug/ml measured for 48 hrs by time growth curve assay; format: functional, organism-based; conditions: dose 2-8 µg/ml
# Procedure, shortened: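 Exponential-phase cells from YEPD resuspended in 3 mL fresh RPMI 1640 at 1 × 10⁵ cells/mL (C. tropicalis 5008) or 1 × 10⁶ cells/mL (C. neoformans H99). Compound at several concentrations; cultures shaken at 240 rpm, 30 °C. Growth read as OD₆₃₀ at 0, 6, 12, 24, 36 and 48 h. Done in triplicate.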
# Cryptococcus neoformans [16] = assay: Downregulation of HOS1 mRNA expression in Cryptococcus neoformans H99 at 2 ug/ml measured after 24 hrs by qRT-PCR analysis; format: functional; conditions: dose 2.0 µg/ml; procedure, shortened: as §1
compound,measurement,setting,value
O=C(CCCCCCCOc1ccc(CN2CCN(CC(O)(Cn3cncn3)c3ccc(F)cc3F)CC2)cc1)NO (configuration not stated),inhibition,Cryptococcus neoformans [1],Active
same,inhibition,Cryptococcus neoformans [2],Active
same,Activity,Candida tropicalis [3],1.51%
same,MIC80,Candida albicans [4],8 µg/mL
same,inhibition,Cryptococcus neoformans [5],inactive
same,MIC80,Candida albicans [6],16 µg/mL
same,IC50,HUVEC,5.9 µg/mL
same,MIC80,Candida albicans [7],8 µg/mL
same,MIC80,Candida tropicalis [8],0.5 µg/mL
same,inhibition,Cryptococcus neoformans [9],Active
same,pIC50,[10],4.90
same,Activity,Cryptococcus neoformans [11],71.3%
same,Activity,Candida tropicalis [12],Active
same,Activity,Candida tropicalis [13],16%
same,inhibition,Cryptococcus neoformans [14],Active
same,Activity,Cryptococcus neoformans [15],Active
same,inhibition,Cryptococcus neoformans [16],Active
